From the RNAGym collection of RNA variant scans (doi:10.1126/science.aae0568)
This sample holds only a part of the variants without activity.

B1: tRNA (parent)
chain: GUUCCGUUGGCGUAAUGGUAACGCGUCUCCCUCCUAAGGAGAAGACUGCGGGUUCGAGUCCCGUACGGAACG

Variants of: B1
Test: yeast fitness relative to wild type (ratio to wild type); higher = fitter; tRNA-Arg(CCU), competitive growth, 37 C, YPD
Summary of the method: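 The tRNA-Arg(CCU) gene variants were made by chemical synthesis with a 3% per-site mutation rate at 69 sites and inserted at the native genomic locus of Saccharomyces cerevisiae. After pooling, the strains were competed in YPD at 37°C for 24 hours in six parallel replicates. Gene amplicons from the start population and each end population were read by 100-nucleotide paired-end sequencing, and Darwinian fitness relative to wild type was taken from genotype frequency changes. Genotypes needed ≥ 100 starting reads, and estimates < 0.5 were set to 0.5.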

C11U A40G U47G and C4G A42C G50A cannot be ordered by yeast fitness: ≤ 0.5 for the first, ≤ 0.5 for the second.

Compared with C4U A14G, G9A G39A A45G G50A G63U A69U is lower in yeast fitness: 0.856 for the first, ≤ 0.5 for the second.

First: G6C C11G A21G C29G A40C
Second: U3A U59A
The yeast fitness of the first is lower: ≤ 0.5 for the first, 0.658 for the second.

Compared with A14C A45G, G10A C30G A65G is lower in yeast fitness: 0.611 for the first, ≤ 0.5 for the second.

U13C G17A U47C A65G and U26A U28C C30G C62A cannot be ordered by yeast fitness: ≤ 0.5 for the first, ≤ 0.5 for the second.

U16C C31A A42U C62G A70C and A14G G18C C30G G52C C61A cannot be ordered by yeast fitness: ≤ 0.5 for the first, ≤ 0.5 for the second.

Going from A40U G67U to A20U A36G G48C G67C, the yeast fitness falls from 0.797 to ≤ 0.5.

Going from C30U U54G U59G to G9C C24A C34A C46G, the yeast fitness falls from 0.655 to ≤ 0.5.

Going from G17A C22G U28A C31G C55A G68C to G50C C62G A70U, the yeast fitness rises from ≤ 0.5 to 0.606.

C5U G25C A36C A40U and G12C A15U C33U C49G G58A cannot be ordered by yeast fitness: ≤ 0.5 for the first, ≤ 0.5 for the second.

C30G G58C C60U A65G and C34A C55G U64C A65C cannot be ordered by yeast fitness: ≤ 0.5 for the first, ≤ 0.5 for the second.

Compared with C24U A70C, C27G C49A G52C C60U is lower in yeast fitness: 1.04 for the first, ≤ 0.5 for the second.

C27U C31U G52C U59G and C31G A36U G39A cannot be ordered by yeast fitness: ≤ 0.5 for the first, ≤ 0.5 for the second.

First: U26A C66A A70U
Second: C5G G6A C24U
The yeast fitness of the first is lower: ≤ 0.5 for the first, 0.577 for the second.

Compared with U19C A40G G48A, A43C G67C is higher in yeast fitness: 0.718 for the first, 0.867 for the second.

C24G C34G A36G U53A and G6A C24G C31G C34U cannot be ordered by yeast fitness: ≤ 0.5 for the first, ≤ 0.5 for the second.

Going from C22A C29U C62G to C4G A40U A69U, the yeast fitness rises from ≤ 0.5 to 0.72.

Going from G6A A14G A45G to C11U U28G C30A, the yeast fitness falls from 0.797 to ≤ 0.5.

U2A G17C C24U C33U A36G U54C and A14U G44C G50A cannot be ordered by yeast fitness: ≤ 0.5 for the first, ≤ 0.5 for the second.

Going from C24A C33U C62U to G39A U54C, the yeast fitness rises from ≤ 0.5 to 0.945.

First: C4U G9C
Second: G6A G12C U16C A21U G63C G67A
The yeast fitness of the first is higher: 0.688 for the first, ≤ 0.5 for the second.

First: C27G A37G U64A
Second: U28G C31G G39A
The yeast fitness of the first is lower: ≤ 0.5 for the first, 0.578 for the second.

Going from C4A C29U C33A A36C A42C A45G to C22U C61U, the yeast fitness rises from ≤ 0.5 to 0.72.

A14G U32G A45G A69U and A21U C31A C61U cannot be ordered by yeast fitness: ≤ 0.5 for the first, ≤ 0.5 for the second.

Going from C30G C33G A42G C49U C61U to C22G C24A G38A, the yeast fitness falls from 0.663 to 0.544.

First: G9C G10C A36U
Second: A14G C27G C34G A37U U64A
The yeast fitness of the first is lower: ≤ 0.5 for the first, 0.667 for the second.

Going from U8A G10A G58C A69U to A20C G68A, the yeast fitness rises from ≤ 0.5 to 0.843.

Going from A15C C31A U35C A45U to U3C G25U U59C A69C, the yeast fitness rises from ≤ 0.5 to 0.531.

First: C5G C60G C62G G67C A69U
Second: C5U G17A A36U U47A C66U
The yeast fitness of the first is higher: 0.654 for the first, 0.58 for the second.

U19A C30G A40C C62G C66G A69C and A20U U47G G52C cannot be ordered by yeast fitness: ≤ 0.5 for the first, ≤ 0.5 for the second.

Going from G6C U8C G58C to C31U U59A, the yeast fitness rises from 0.685 to 0.771.

Going from A20G G50A to G25C C27U C61G, the yeast fitness falls from 0.905 to 0.502.

Going from C5A U7C C29U C66U to U2A C29A A45U U59C, the yeast fitness rises from ≤ 0.5 to 0.575.

First: G38A U47C
Second: C24A A57U
The yeast fitness of the first is higher: 0.837 for the first, 0.681 for the second.

Going from G18C U26G to G48C G52C A57C G58A C66U, the yeast fitness falls from 0.644 to ≤ 0.5.

Going from G12A G48C to C27G C30U G67A A70G, the yeast fitness falls from 0.754 to ≤ 0.5.

First: C11U U28G
Second: U3A A14G
The yeast fitness of the first is lower: 0.792 for the first, 0.934 for the second.

C11U A15U A21C C24G C29U A42C U59G G67U and C11U U13A G41A A45U G58U C60A cannot be ordered by yeast fitness: ≤ 0.5 for the first, ≤ 0.5 for the second.

Going from A15G C29U to C33U U47G C49U, the yeast fitness falls from 0.952 to 0.581.

First: A21G C31G C33G
Second: C34U A57C A69C
The yeast fitness of the first is lower: ≤ 0.5 for the first, 0.738 for the second.

Going from C11G U28C U54C G58A to U3C G10C C27U G68C, the yeast fitness falls from 0.53 to ≤ 0.5.

Compared with A36U G44C, A14G G50U G67C is lower in yeast fitness: 0.629 for the first, ≤ 0.5 for the second.

C5U C46U G50C C61U and A43U C62A A65U C66U cannot be ordered by yeast fitness: ≤ 0.5 for the first, ≤ 0.5 for the second.

Going from U13A G38A C49G G50C A70G to G18C A65G, the yeast fitness rises from ≤ 0.5 to 0.62.

Compared with U3C C34G A40C A43U, C4G C46U is higher in yeast fitness: ≤ 0.5 for the first, 0.861 for the second.

C24G A36U A65G and U35C A45U C49A C66U cannot be ordered by yeast fitness: ≤ 0.5 for the first, ≤ 0.5 for the second.

Going from U28C C30U A69U to U3C A14U A15C C31G A43U, the yeast fitness falls from 0.598 to ≤ 0.5.

U3G C29A U53A and U3C G23A C27G C33A cannot be ordered by yeast fitness: ≤ 0.5 for the first, ≤ 0.5 for the second.

C5G C33U G44C and C24A C49U C55U cannot be ordered by yeast fitness: ≤ 0.5 for the first, ≤ 0.5 for the second.

Compared with U32C A69C, C4G C27G C46G U54C is lower in yeast fitness: 0.943 for the first, 0.64 for the second.

Going from C5G A20C U54A to C22U G52A C55A A69C, the yeast fitness falls from 0.616 to ≤ 0.5.

First: C4G U32C A70U
Second: C34U A40G C46A
The yeast fitness of the first is higher: 0.742 for the first, 0.579 for the second.

Going from C22A C31U C34G to G6A A37G C60G A70U, the yeast fitness falls from 0.536 to ≤ 0.5.

First: C4G C29U A36C A40U C55G
Second: G9A A42C C66U
The yeast fitness of the first is lower: ≤ 0.5 for the first, 0.543 for the second.

First: C5A G18C G48C A65C
Second: U13A G39A
The yeast fitness of the first is lower: ≤ 0.5 for the first, 0.782 for the second.

U2A A37C G41C C66A and G6C U28C A36C G51A C66A cannot be ordered by yeast fitness: ≤ 0.5 for the first, ≤ 0.5 for the second.

First: C5U U16G
Second: U8A C30U G63A
The yeast fitness of the first is higher: 0.809 for the first, ≤ 0.5 for the second.

Going from A37G C46A to U7A C34G U53C, the yeast fitness falls from 0.774 to 0.726.

First: G6C C62A
Second: U7A A15G G23A G51A C55A C66U
The yeast fitness of the first is higher: 0.798 for the first, ≤ 0.5 for the second.

U3A C4G U8A C24G U53C G58A and A14U G17A A43C C46U cannot be ordered by yeast fitness: ≤ 0.5 for the first, ≤ 0.5 for the second.

First: C4G C5U U13A A40C G58A G68C
Second: G10C U26A A70U
The yeast fitness of the first is lower: ≤ 0.5 for the first, 0.622 for the second.

G6C G23C C24A G52A C55U and A40U A43G A57G cannot be ordered by yeast fitness: ≤ 0.5 for the first, ≤ 0.5 for the second.

Going from A14C C30U A37C to A20G C24A A42U, the yeast fitness falls from 0.552 to 0.546.

C34G G41A A45G A57G C60G C62U and C4G C11G C27G A57G U59G cannot be ordered by yeast fitness: ≤ 0.5 for the first, ≤ 0.5 for the second.

First: A21U A36C G39A
Second: U26C C46U C62U
The yeast fitness of the first is lower: 0.58 for the first, 0.718 for the second.

C31A C62A C66G and U28C A37C A69C cannot be ordered by yeast fitness: ≤ 0.5 for the first, ≤ 0.5 for the second.

Compared with C24A U26G A43C A70G, U8C C22G C49U A69U is higher in yeast fitness: ≤ 0.5 for the first, 0.573 for the second.

Compared with A14C C24G G39A, A36C U53C G56U is higher in yeast fitness: ≤ 0.5 for the first, 0.603 for the second.

Going from U8C G12C C55U A70C to U32C A37C G39C, the yeast fitness falls from 0.542 to ≤ 0.5.

Compared with A15G C49A G56A, U3C G10U U26C A42U is lower in yeast fitness: 0.506 for the first, ≤ 0.5 for the second.

Going from C5A U16A A21G C27G C46U to U16C U32A, the yeast fitness rises from ≤ 0.5 to 0.682.

Going from G23C C27G C61U to U16C G58C, the yeast fitness rises from ≤ 0.5 to 1.06.

Compared with C24G U54G G63A, G12C C27A G56C is higher in yeast fitness: 0.553 for the first, 0.702 for the second.

Going from C31U A69C A70U to A21G A40G C49G U59G G67C, the yeast fitness falls from 0.747 to ≤ 0.5.

Going from G9C C27A C33A G63A A70G to C24A C60U, the yeast fitness rises from ≤ 0.5 to 0.543.

Going from A14C G48C C55U G63U to C5U A45U, the yeast fitness rises from ≤ 0.5 to 1.01.

Going from C5G U32C A45G C46A to C4G C31A C33G G51C G52A C60G, the yeast fitness falls from 0.907 to ≤ 0.5.

Compared with G18A A36G A42U, U35C G58C is higher in yeast fitness: 0.691 for the first, 0.883 for the second.

Compared with C29A C33U, U2A U32A is higher in yeast fitness: ≤ 0.5 for the first, 0.72 for the second.

C11G C24G C60A G68A and U8A U16A C29G A40G A42G C46G A65U cannot be ordered by yeast fitness: ≤ 0.5 for the first, ≤ 0.5 for the second.

C5U A21G C29U C31A G51C and U7G G41C A69C cannot be ordered by yeast fitness: ≤ 0.5 for the first, ≤ 0.5 for the second.

Going from A21C C34U A65G to G9A G17A C22G A40G G41C, the yeast fitness falls from 0.532 to ≤ 0.5.

Compared with U3A C11A A20G G39A G51A U53A G63C, A43C A69U is higher in yeast fitness: ≤ 0.5 for the first, 1.12 for the second.

In the case of G25A U35C A43G, the yeast fitness is reported as ≤ 0.5.
